Experimental data as given in ChEMBL document CHEMBL2331333, “Synthesis, biological evaluation of new oxazolidino-sulfonamides as potential antimicrobial agents” (2013).
≈ marks a conversion by molar mass, not a printed value. Calls of active or inactive are those of the source. The calls are words filed in the database; no cut-off is given here.

Tests used:
[1] = test system: Candida albicans; test: Antifungal activity against Candida albicans MTCC 3017 at 20 ug/ml after 24 hrs by disk diffusion method; type: functional; conditions: MTCC 3017, 24 h, read-out: IZ
[2] = test system: Bacillus subtilis; test: Antibacterial activity against Bacillus subtilis MTCC 121 after 24 hrs by agar dilution method; type: functional; conditions: MTCC 121, 24 h
[3] = test system: Pseudomonas aeruginosa; test: Antibacterial activity against Pseudomonas aeruginosa MTCC 2453 after 24 hrs by agar dilution method; type: functional; conditions: MTCC 2453, 24 h
[4] = test system: Micrococcus luteus; test: Antibacterial activity against Micrococcus luteus MTCC 2470 after 24 hrs by agar dilution method; type: functional; conditions: MTCC 2470, 24 h
[5] = test system: Candida albicans; test: Antifungal activity against Candida albicans MTCC 3017 after 48 hrs by agar dilution method; type: functional; conditions: MTCC 3017, 48 h
Summary of the method: (§1)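 Same disk/dilution format as the antibacterial assay, on potato dextrose agar (39 g/L). Compounds were from DMSO stock, loaded at 1 to 80 per disk, in triplicate. Plates were incubated at 28 ± 2 °C for 48 h. MIC was the lowest amount that arrested growth. Equivalent DMSO served as solvent control.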

[6] = test system: Bacillus subtilis; test: Antibacterial activity against Bacillus subtilis MTCC 121 at 20 ug/ml after 24 hrs by disk diffusion method; type: functional; conditions: MTCC 121, 24 h, read-out: IZ
[7] = test system: Staphylococcus; test: Antibacterial activity against Staphylococcus MLS-16 MTCC 2940 at 20 ug/ml after 24 hrs by disk diffusion method; type: functional; conditions: MLS-16 MTCC 2940, 24 h, read-out: IZ
[8] = test system: Escherichia coli; test: Antibacterial activity against Escherichia coli MTCC 739 at 80 ug/ml after 24 hrs by agar dilution method; type: functional, organism-based
[9] = test system: Raoultella planticola; test: Antibacterial activity against Klebsiella planticola MTCC 530 at 80 ug/ml after 24 hrs by agar dilution method; type: functional, organism-based
[10] = test system: Staphylococcus; test: Antibacterial activity against Staphylococcus MLS-16 MTCC 2940 after 24 hrs by agar dilution method; type: functional; conditions: MLS-16 MTCC 2940, 24 h
[11] = test system: Staphylococcus aureus; test: Antibacterial activity against Staphylococcus aureus MTCC 96 after 24 hrs by agar dilution method; type: functional; conditions: MTCC 96, 24 h
[12] = test system: Pseudomonas aeruginosa; test: Antibacterial activity against Pseudomonas aeruginosa MTCC 2453 at 20 ug/ml after 24 hrs by disk diffusion method; type: functional; conditions: MTCC 2453, 24 h, read-out: IZ
[13] = test system: Micrococcus luteus; test: Antibacterial activity against Micrococcus luteus MTCC 2470 at 20 ug/ml after 24 hrs by disk diffusion method; type: functional; conditions: MTCC 2470, 24 h, read-out: IZ
[14] = test system: Staphylococcus aureus; test: Antibacterial activity against Staphylococcus aureus MTCC 96 at 20 ug/ml after 24 hrs by disk diffusion method; type: functional; conditions: MTCC 96, 24 h, read-out: IZ
[15] = test system: Pseudomonas aeruginosa; test: Antibacterial activity against Pseudomonas aeruginosa MTCC 2453 at 80 ug/ml after 24 hrs by agar dilution method; type: functional, organism-based
[16] = test system: Micrococcus luteus; test: Antibacterial activity against Micrococcus luteus MTCC 2470 at 80 ug/ml after 24 hrs by agar dilution method; type: functional, organism-based
[17] = test system: Candida albicans; test: Antifungal activity against Candida albicans MTCC 3017 at 80 ug/ml after 48 hrs by agar dilution method; type: functional, organism-based; summary of the method: as §1
[18] = test system: Mycobacterium tuberculosis; test: Antibacterial activity against Mycobacterium tuberculosis H37Rv at 32 ug/ml […] by agar dilution method; type: functional, organism-based
[19] = test system: Bacillus subtilis; test: Antibacterial activity against Bacillus subtilis MTCC 121 at 80 ug/ml after 24 hrs by agar dilution method; type: functional, organism-based
[20] = test system: Mycobacterium tuberculosis; test: Antibacterial activity against Mycobacterium tuberculosis H37Rv after 2 to 3 weeks by broth microdilution method; type: functional
Summary of the method: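 M. tuberculosis H37Rv, first screened at a single concentration of 32 in triplicate in a microtiter plate (microplate dilution assay). Compounds active in this screen were then taken to MIC determination by broth microdilution. Compounds were dissolved in DMSO.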

[21] = test system: Staphylococcus; test: Antibacterial activity against Staphylococcus MLS-16 MTCC 2940 at 80 ug/ml after 24 hrs by agar dilution method; type: functional, organism-based
[22] = test system: Staphylococcus aureus; test: Antibacterial activity against Staphylococcus aureus MTCC 96 at 80 ug/ml after 24 hrs by agar dilution method; type: functional, organism-based

| Compound | zone of inhibition at 20 µg/mL [1] [mm] | MIC [2] [µg/mL] | MIC [3] [µg/mL] | MIC [4] [µg/mL] | MIC [5] [µg/mL] | zone of inhibition at 20 µg/mL [6] [mm] | zone of inhibition at 20 µg/mL [7] [mm] | Activity [8] | Activity [9] | MIC [10] [µg/mL] | MIC [11] [µg/mL] | zone of inhibition at 20 µg/mL [12] [mm] | zone of inhibition at 20 µg/mL [13] [mm] | zone of inhibition at 20 µg/mL [14] [mm] | Activity [16] | Activity [17] | Activity [18] | other results |
| --- | --- | --- | --- | --- | --- | --- | --- | --- | --- | --- | --- | --- | --- | --- | --- | --- | --- | --- |
| O=C1O[C@@H](CNS(=O)(=O)c2ccc(F)cc2)CN1c1ccc(N2CCNCC2)c(F)c1 | 16 | 10 (≈ 22.1 µM) | 4 (≈ 8.84 µM) | 4 (≈ 8.84 µM) | 8 (≈ 17.7 µM) | 20 | 17 | inactive | inactive | 8 (≈ 17.7 µM) | 8 (≈ 17.7 µM) | 18 | 14 | 17 |  |  |  |  |
| O=C1O[C@@H](CNS(=O)(=O)c2ccc(F)cc2Cl)CN1c1ccc(N2CCOCC2)c(F)c1 |  | 8 (≈ 16.4 µM) |  |  |  |  |  | inactive | inactive | 20 (≈ 41 µM) | 20 (≈ 41 µM) |  |  |  | inactive | inactive | inactive | Activity [15]: inactive |
| O=C1O[C@@H](CNS(=O)(=O)c2ccc(Oc3ccccc3)cc2)CN1c1ccc(N2CCSCC2)c(F)c1 |  |  | 20 (≈ 36.8 µM) |  | 20 (≈ 36.8 µM) |  |  | inactive | inactive | 8 (≈ 14.7 µM) | 8 (≈ 14.7 µM) |  |  |  | inactive |  | inactive | Activity [19]: inactive |
| O=C1O[C@@H](CNS(=O)(=O)c2ccc(F)cc2)CN1c1ccc(N2CCOCC2)c(F)c1 |  | 10 (≈ 22.1 µM) | 10 (≈ 22.1 µM) |  | 10 (≈ 22.1 µM) |  |  |  |  | 10 (≈ 22.1 µM) |  |  |  |  | inactive |  |  | MIC [20]: 1 µg/mL (≈ 2.21 µM) |
| O=C1O[C@@H](CNS(=O)(=O)c2cc(S(=O)(=O)c3ccccc3)cs2)CN1c1ccc(N2CCOCC2)c(F)c1 |  |  |  |  |  |  |  | inactive | inactive |  |  |  |  |  | inactive | inactive | inactive | Activity [21]: inactive; Activity [15]: inactive; Activity [19]: inactive; Activity [22]: inactive |
| O=C1O[C@@H](CNS(=O)(=O)c2cccs2)CN1c1ccc(N2CCOCC2)c(F)c1 | 18 | 4 (≈ 9.06 µM) | 4 (≈ 9.06 µM) | 6 (≈ 13.6 µM) | 4 (≈ 9.06 µM) | 20 | 18 | inactive | inactive | 4 (≈ 9.06 µM) | 4 (≈ 9.06 µM) | 19 | 15 | 20 |  |  | inactive |  |
| O=C1O[C@@H](CNS(=O)(=O)c2ccc(C(F)(F)F)cc2)CN1c1ccc(N2CCNCC2)c(F)c1 | 15 | 8 (≈ 15.9 µM) | 8 (≈ 15.9 µM) | 8 (≈ 15.9 µM) | 10 (≈ 19.9 µM) | 16 | 15 | inactive | inactive | 6 (≈ 11.9 µM) | 6 (≈ 11.9 µM) | 16 | 13 | 17 |  |  |  |  |
| CC(=O)NC[C@H]1CN(c2ccc(N3CCOCC3)c(F)c2)C(=O)O1 [LINEZOLID] |  | 1.5 (≈ 4.45 µM) |  | 1 (≈ 2.96 µM) |  | 10 | 18 |  |  | 1.5 (≈ 4.45 µM) | 1.5 (≈ 4.45 µM) | 12 | 20 | 28 |  |  |  |  |
| O=C1O[C@@H](CNS(=O)(=O)c2ccc(F)cc2)CN1c1ccc(N2CCSCC2)c(F)c1 | 16 | 8 (≈ 17 µM) | 10 (≈ 21.3 µM) | 10 (≈ 21.3 µM) | 10 (≈ 21.3 µM) | 23 | 17 | inactive | inactive | 10 (≈ 21.3 µM) | 10 (≈ 21.3 µM) | 17 | 14 | 18 |  |  | inactive |  |
| O=C1O[C@@H](CNS(=O)(=O)c2cccc(Cl)c2)CN1c1ccc(N2CCSCC2)c(F)c1 |  | 20 (≈ 41.2 µM) | 10 (≈ 20.6 µM) |  |  |  |  | inactive | inactive |  |  |  |  |  | inactive | inactive | inactive | Activity [21]: inactive; Activity [22]: inactive |
